# Test results published in ChEMBL document CHEMBL5120825, “The azulene scaffold from a medicinal chemist's perspective: Physicochemical and in vitro parameters relevant for drug discovery” (Eur J Med Chem, 2022).
# Key:
# [1] = Octanol-water partition coefficient, logD of the compound at pH 11 by HPLC analysis; assay type: physicochemical
# [2] = Lipophilicity, logP of the compound; assay type: physicochemical; settings: octanol/water
# [3] = Aqueous solubility of the compound at pH 6.8 incubated for 24 hrs under shaking condition by LC-UV analysis; assay type: physicochemical; settings: aqueous medium
# How it was run: (§1)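 The highest concentration tested was 250 μM, so results are capped at that level. Values are reported in µg/ml.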
# [4] = Octanol-water partition coefficient, logD of the compound at pH 2 by HPLC analysis; assay type: physicochemical
# [5] = Aqueous solubility of the compound at pH 2.2 incubated for 24 hrs under shaking condition by LC-UV analysis; assay type: physicochemical; settings: aqueous medium; how it was run: as §1
# [6] = Aqueous solubility of the compound at pH 4.5 incubated for 24 hrs under shaking condition by LC-UV analysis; assay type: physicochemical; settings: aqueous medium; how it was run: as §1
# [7] = Permeability of the compound at pH 7.4 by PAMPA assay; assay type: ADME; settings: read-out: permeability
# [8] = Metabolic stability in human liver microsomes assessed as hepatic blood flow at 1 uM preincubated with compound followed by NADPH addition by LC-MS/MS analysis; assay type: ADME, Microsome; settings: read-out: QH
SMILES,logD ([1]; read-out: logD),logP ([2]; read-out: logP),solubility thermodynamic at 24 h [3],logD ([4]; read-out: logD),solubility thermodynamic at 24 h [5],solubility thermodynamic at 24 h [6],Papp [7],hepatic extraction ratio at 1 µM [8],logP [2],logD [4],logD [1]
COC(=O)c1ccc2c(C(=O)c3ccccc3)cc(C(=O)c3ccccc3)c-2cc1,5.5,5.5,< 1 µg/mL,5.6,< 1 µg/mL,< 1 µg/mL,0.3 ×10⁻⁶ cm/s,,,,
CN1CCN(C(=O)c2ccc3[nH]cc(C(=O)c4ccccc4)c3c2)CC1,1.3,1.3,69 µg/mL,0.5,> 74 µg/mL,,0.2 ×10⁻⁶ cm/s,< 0.23,,,
CN(C)C(=O)Cc1ccc2cc[nH]c2c1,1,,> 51 µg/mL,,> 51 µg/mL,> 51 µg/mL,1.3 ×10⁻⁶ cm/s,< 0.23,1,1.4,
O=C(NCc1cccnc1)c1ccc2ccc(C(=O)c3ccccc3)c-2cc1,1.4,3,< 1 µg/mL,1.4,70 µg/mL,< 1 µg/mL,2.4 ×10⁻⁶ cm/s,0.46,,,
COC(=O)c1ccc2c(C(=O)Nc3ccccc3)cn(C)c2c1,,,< 1 µg/mL,,< 1 µg/mL,< 1 µg/mL,2.2 ×10⁻⁶ cm/s,,2.9,3.4,3.4
Cn1cc(C(=O)c2ccccc2)c2cc(C(=O)NCCc3cnc[nH]3)ccc21,1.5,1.5,72 µg/mL,0.9,84 µg/mL,107 µg/mL,0.1 ×10⁻⁶ cm/s,0.23,,,
O=C(NCCc1cnc[nH]1)c1ccc2ccc(C(=O)c3ccccc3)c-2cc1,2.3,2.3,< 1 µg/mL,1.3,> 77 µg/mL,57 µg/mL,0.3 ×10⁻⁶ cm/s,0.41,,,
CN1CCN(C(=O)c2ccc3c(c2)c(C(=O)c2ccccc2)cn3C)CC1,2,2,68 µg/mL,0.7,78 µg/mL,76 µg/mL,1.9 ×10⁻⁶ cm/s,< 0.23,,,
NC(=O)C1CCN(C(=O)c2cccc3ccccc23)CC1,0.8,,> 71 µg/mL,,> 70 µg/mL,> 71 µg/mL,0.2 ×10⁻⁶ cm/s,< 0.23,0.8,1.3,
NC(=O)C1CCN(C(=O)c2c[nH]c3ccccc23)CC1,-0.2,,,,,,< 0.01 ×10⁻⁶ cm/s,< 0.23,-0.2,0.3,
c1ccc2cc(CN3CCCCC3)ccc2c1,> 5.5,> 5.5,27 µg/mL,0.9,34 µg/mL,30 µg/mL,4.6 ×10⁻⁶ cm/s,0.72,,,
CN(C)C(=O)Cc1ccc2ccccc2c1,2.4,,40 µg/mL,,41 µg/mL,39 µg/mL,4.7 ×10⁻⁶ cm/s,0.4,2.4,2.7,
COC(=O)c1ccc2c(c1)c(C(=O)c1ccccc1)cn2C(=O)c1ccccc1,5.2,5.2,< 1 µg/mL,5.2,< 1 µg/mL,< 1 µg/mL,1.3 ×10⁻⁶ cm/s,,,,
COC(=O)c1ccc2ccn(C(=O)c3ccccc3)c2c1,4.3,4.3,< 1 µg/mL,4.4,< 1 µg/mL,< 1 µg/mL,0.5 ×10⁻⁶ cm/s,,,,
COC(=O)c1ccc2c(C(=O)c3ccccc3)c[nH]c2c1,2.7,,< 1 µg/mL,,< 1 µg/mL,< 1 µg/mL,1.5 ×10⁻⁶ cm/s,,2.7,3.1,
COC(=O)c1ccc2ccc(C(=O)c3ccccc3)c-2cc1,4.7,4.7,< 1 µg/mL,4.8,< 1 µg/mL,< 1 µg/mL,0.1 ×10⁻⁶ cm/s,,,,
O=C(Nc1ccc2ccccc2c1)c1cccnc1,2.4,2.4,4 µg/mL,1.4,> 50 µg/mL,6 µg/mL,,0.67,,,
